Results reported in ChEMBL document CHEMBL4177755, “Combating Drug-Resistant Fungi with Novel Imperfectly Amphipathic Palindromic Peptides” (J Med Chem, 2018).

Assays:
Candida albicans [1] = test: Antifungal activity against Candida albicans cgmcc 2.2086 after 48 hrs by broth microdilution method; type: functional; settings: cgmcc 2.2086, 48 h
How it was run: (§1)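 Modified CLSI M27-A2 broth microdilution. Yeast at (0.5−1) × 10^3 CFU/mL in MOPS-buffered RPMI 1640 was mixed 1:1 with peptide serially diluted in 0.2% BSA and incubated 48 h at 28 °C. Absorbance was read at 492 nm; MIC is the lowest concentration inhibiting 95% of growth. Triplicate, three biological replicates.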

Staphylococcus aureus [2] = test: Bactericidal activity against Staphylococcus aureus ATCC 25923; type: functional; settings: read-out: MBC99.9
How it was run: (§2)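 Wells from the 24 h, 37 °C MHB microdilution plates (bacteria at a final (0.5−1) × 10^5 CFU/mL; peptide diluted in 0.2% BSA) were plated on agar and incubated overnight. MBC is the lowest concentration killing >99.9% of cells. Each test was reproduced at least 3 times.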

Candida albicans [3] = test: Antifungal activity against Candida albicans cgmcc 2.2086 in presence of CaCl2 by broth dilution method; type: functional
Candida albicans [4] = test: Antifungal activity against Candida albicans cgmcc 2.2086 in presence of NH4Cl by broth dilution method; type: functional
Candida albicans [5] = test: Fungicidal activity against Candida albicans SP3931 after 96 hrs; type: functional; settings: SP3931, 96 h, read-out: MFC99.9
How it was run: (§3)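 After the 48 h, 28 °C broth microdilution in MOPS-buffered RPMI 1640 (inoculum (0.5−1) × 10^3 CFU/mL), 50 μL from each well was plated on YM agar for a further 48 h at 28 °C. MFC is the lowest concentration killing at least 99.9% of cells. Triplicate, three biological replicates.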

Candida albicans [6] = test: Fungicidal activity against fluconazole-resistant Candida albicans 56452 after 96 hrs; type: functional; settings: Candida albicans, 56452, 96 h; read-out: MFC99.9; how it was run: as §3
Candida albicans [7] = test: Antifungal activity against Candida albicans isolated from alveolar fluid after 48 hrs by broth microdilution method; type: functional; how it was run: as §1
Candida albicans [8] = test: Fungicidal activity against Candida albicans cgmcc 2.2086 after 96 hrs; type: functional; settings: cgmcc 2.2086, 96 h, read-out: MFC99.9; how it was run: as §3
Escherichia coli [9] = test: Antibacterial activity against Escherichia coli ATCC 25922 after 18 hrs in presence of NaCl by broth dilution method; type: functional; settings: ATCC 25922, 18 h
Candida albicans [10] = test: Antifungal activity against Candida albicans SP3903 after 48 hrs by broth microdilution method; type: functional; settings: SP3903, 48 h; how it was run: as §1
Candida albicans [11] = test: Fungicidal activity against Candida albicans isolated from alveolar fluid after 96 hrs; type: functional; settings: read-out: MFC99.9; how it was run: as §3
Escherichia coli [12] = test: Antibacterial activity against Escherichia coli ATCC 25922 after 18 hrs in presence of FeCl3 by broth dilution method; type: functional; settings: ATCC 25922, 18 h
Staphylococcus aureus [13] = test: Antibacterial activity against Staphylococcus aureus ATCC 29213 after 24 hrs; type: functional; settings: ATCC 29213, 24 h
How it was run: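 Modified NCCLS broth microdilution. Mid-log bacteria at (0.5−1) × 10^5 CFU/mL in MHB were mixed 1:1 with peptide serially diluted in 0.2% BSA and incubated 24 h at 37 °C. Absorbance was read at 492 nm; MIC is the lowest concentration inhibiting 95% of growth. At least 3 repeats.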

Candida albicans [14] = test: Antifungal activity against Candida albicans SP3902 after 48 hrs by broth microdilution method; type: functional; settings: SP3902, 48 h; how it was run: as §1
[15] = Cytotoxicity against mouse RAW264.7 cells assessed as cell viability at 2 to 64 uM after 24 hrs by MTT assay relative to control; type: cell-based; settings: read-out: Activity
How it was run: (§4)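 MTT viability assay. RAW264.7 or HEK293T cells at (1.0−2.0) × 10^5 per well were exposed to a peptide concentration series for 24 h at 37 °C in 5% CO2. MTT was then added at 0.5 mg/mL final for 4 h; formazan was dissolved in DMSO and read at 570 nm. Results average three independent trials.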

[16] = Antibacterial activity against Salmonella pullorum ATCC 7913 after 24 hrs; type: functional, Salmonella enterica subsp. enterica serovar Pullorum; settings: Salmonella enterica, ATCC 7913, 24 h
How it was run: (§5)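 Broth microdilution. Mid-log bacteria in MHB at a final (0.5−1) × 10^5 CFU/mL were mixed with equal volumes of peptide serially diluted in 0.2% BSA. Plates were incubated 24 h at 37 °C and read at A492. MIC is the lowest concentration inhibiting 95% of growth. Each test was repeated at least 3 times.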

Candida albicans [17] = test: Antifungal activity against fluconazole-resistant Candida albicans 56214 after 48 hrs by broth microdilution method; type: functional; settings: Candida albicans, 56214, 48 h; how it was run: as §1
Candida albicans [18] = test: Antifungal activity against Candida albicans cgmcc 2.2086 in presence of KCl by broth dilution method; type: functional
[19] = Cytotoxicity against HEK293T cells assessed as cell viability at 2 to 64 uM after 24 hrs by MTT assay relative to control; type: cell-based, HEK-293T; settings: human, read-out: Activity; how it was run: as §4
Escherichia coli [20] = test: Antibacterial activity against Escherichia coli ATCC 25922 after 18 hrs in presence of MgCl2 by broth dilution method; type: functional; settings: ATCC 25922, 18 h
Erythrocyte = test: Hemolytic activity in human RBC after 1 hr; type: ADME, cell-based
How it was run: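 Fresh human erythrocytes, diluted 10-fold in PBS pH 7.4, were mixed with equal volumes of peptide and held 1 h at 37 °C. After centrifugation at 1000g, supernatant hemoglobin was read at 576 nm. PBS set 0% and 0.1% Triton X-100 set 100% lysis. MHC is the concentration causing 10% hemolysis. At least three experiments were run, each in technical triplicate.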

Escherichia coli [21] = test: Antibacterial activity against Escherichia coli ATCC 25922 after 18 hrs in presence of NH4Cl by broth dilution method; type: functional; settings: ATCC 25922, 18 h
[22] = Bactericidal activity against Salmonella pullorum ATCC 7913; type: functional, Salmonella enterica subsp. enterica serovar Pullorum; settings: Salmonella enterica, read-out: MBC99.9; how it was run: as §2
Candida albicans [23] = test: Antifungal activity against Candida albicans cgmcc 2.2086 in presence of MgCl2 by broth dilution method; type: functional
Pichia kudriavzevii = test: Antifungal activity against Candida krusei cgmcc 2.1857 after 48 hrs by broth microdilution method; type: functional; settings: cgmcc 2.1857, 48 h
How it was run: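 Modified CLSI M27-A2 broth microdilution. Yeast were suspended in MOPS-buffered RPMI 1640 at a final (0.5−1) × 10^3 CFU/mL and mixed 1:1 with peptide serially diluted in 0.2% BSA. Plates were incubated 48 h at 28 °C and read at A492. MIC is the lowest concentration giving 95% inhibition. Run in triplicate with three biological replicates.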

Escherichia coli [24] = test: Antibacterial activity against Escherichia coli 1005 after 24 hrs; type: functional; settings: Escherichia coli, 1005, 24 h; how it was run: as §5
Candida albicans [25] = test: Fungicidal activity against Candida albicans SP3903 after 96 hrs; type: functional; settings: SP3903, 96 h, read-out: MFC99.9; how it was run: as §3
Candida albicans [26] = test: Antifungal activity against Candida albicans cgmcc 2.2086 in presence of NaCl by broth dilution method; type: functional

Substance: H-RFRFFFRFR-NH2
- MIC95 (Candida albicans [1]): 8 µM
- MBC (Staphylococcus aureus [2]): 8 µM
- MIC (Candida albicans [3]): 64 µM
- MIC (Candida albicans [4]): 8 µM
- MFC (Candida albicans [5]): 16 µM
- MFC (Candida albicans [6]): 4 µM
- MIC95 (Candida albicans [7]): 8 µM
- MFC (Candida albicans [8]): 16 µM
- MIC (Escherichia coli [9]): 4 µM
- MIC95 (Candida albicans [10]): 4 µM
- MFC (Candida albicans [11]): 16 µM
- MIC (Escherichia coli [12]): 4 µM
- MIC95 (Staphylococcus aureus [13]): 4 µM
- MIC95 (Candida albicans [14]): 4 µM
- viability at 24 h, up to 64 µM [15]: 70 to 80%
- MIC95 [16]: 2 µM
- MIC95 (Candida albicans [17]): 8 µM
- MIC (Candida albicans [18]): 32 µM
- viability at 24 h, up to 64 µM [19]: 70 to 80%
- MIC (Escherichia coli [20]): 2 µM
- HC10 (Erythrocyte): > 128 µM
- MIC (Escherichia coli [21]): 4 µM
- MBC [22]: 8 µM
- MIC (Candida albicans [23]): 16 µM
- MIC95 (Pichia kudriavzevii): 4 µM
- MIC95 (Escherichia coli [24]): 4 µM
- MFC (Candida albicans [25]): 4 µM
- MIC (Candida albicans [26]): 32 µM

Substance: H-RIIRRIRRIIR-NH2
- MIC95 (Candida albicans [1]): 16 µM
- MBC (Staphylococcus aureus [2]): 64 µM
- MIC (Candida albicans [3]): 64 µM
- MIC (Candida albicans [4]): 16 µM
- MFC (Candida albicans [5]): 32 µM
- MFC (Candida albicans [6]): 8 µM
- MIC95 (Candida albicans [7]): 16 µM
- MFC (Candida albicans [8]): 64 µM
- MIC (Escherichia coli [9]): 16 µM
- MIC95 (Candida albicans [10]): 4 µM
- MFC (Candida albicans [11]): 32 µM
- MIC (Escherichia coli [12]): 16 µM
- MIC95 (Staphylococcus aureus [13]): 64 µM
- MIC95 (Candida albicans [14]): 16 µM
- viability at 24 h, up to 64 µM [15]: 70 to 80%
- MIC95 [16]: 16 µM
- MIC95 (Candida albicans [17]): 8 µM
- MIC (Candida albicans [18]): 64 µM
- viability at 24 h, up to 64 µM [19]: 70 to 80%
- MIC (Escherichia coli [20]): 16 µM
- HC10 (Erythrocyte): > 128 µM
- MIC (Escherichia coli [21]): 16 µM
- MBC [22]: 64 µM
- MIC (Candida albicans [23]): 32 µM
- MIC95 (Pichia kudriavzevii): 4 µM
- MIC95 (Escherichia coli [24]): 8 µM
- MFC (Candida albicans [25]): 4 µM
- MIC (Candida albicans [26]): 64 µM

Substance: H-RIRIIIRIR-NH2
- MIC95 (Candida albicans [1]): 4 µM
- MBC (Staphylococcus aureus [2]): 8 µM
- MIC (Candida albicans [3]): 32 µM
- MIC (Candida albicans [4]): 4 µM
- MFC (Candida albicans [5]): 8 µM
- MFC (Candida albicans [6]): 4 µM
- MIC95 (Candida albicans [7]): 4 µM
- MFC (Candida albicans [8]): 8 µM
- MIC (Escherichia coli [9]): 8 µM
- MIC95 (Candida albicans [10]): 2 µM
- MFC (Candida albicans [11]): 8 µM
- MIC (Escherichia coli [12]): 8 µM
- MIC95 (Staphylococcus aureus [13]): 4 µM
- MIC95 (Candida albicans [14]): 2 µM
- viability at 24 h, up to 64 µM [15]: 70 to 80%
- MIC95 [16]: 4 µM
- MIC95 (Candida albicans [17]): 2 µM
- MIC (Candida albicans [18]): 4 µM
- viability at 24 h, up to 64 µM [19]: 70 to 80%
- MIC (Escherichia coli [20]): 8 µM
- HC10 (Erythrocyte): > 128 µM
- MIC (Escherichia coli [21]): 4 µM
- MBC [22]: 16 µM
- MIC (Candida albicans [23]): 4 µM
- MIC95 (Pichia kudriavzevii): 2 µM
- MIC95 (Escherichia coli [24]): 4 µM
- MFC (Candida albicans [25]): 8 µM
- MIC (Candida albicans [26]): 16 µM

Substance: H-RLLRRLRRLLR-NH2
- MIC95 (Candida albicans [1]): 8 µM
- MBC (Staphylococcus aureus [2]): 16 µM
- MIC (Candida albicans [3]): 8 µM
- MIC (Candida albicans [4]): 4 µM
- MFC (Candida albicans [5]): 8 µM
- MFC (Candida albicans [6]): 8 µM
- MIC95 (Candida albicans [7]): 8 µM
- MFC (Candida albicans [8]): 16 µM
- MIC (Escherichia coli [9]): 4 µM
- MIC95 (Candida albicans [10]): 4 µM
- MFC (Candida albicans [11]): 16 µM
- MIC (Escherichia coli [12]): 16 µM
- MIC95 (Staphylococcus aureus [13]): 4 µM
- MIC95 (Candida albicans [14]): 4 µM
- viability at 24 h, up to 64 µM [15]: 70 to 80%
- MIC95 [16]: 8 µM
- MIC95 (Candida albicans [17]): 8 µM
- MIC (Candida albicans [18]): 16 µM
- viability at 24 h, up to 64 µM [19]: 70 to 80%
- MIC (Escherichia coli [20]): 2 µM
- HC10 (Erythrocyte): > 128 µM
- MIC (Escherichia coli [21]): 4 µM
- MBC [22]: 32 µM
- MIC (Candida albicans [23]): 32 µM
- MIC95 (Pichia kudriavzevii): 4 µM
- MIC95 (Escherichia coli [24]): 4 µM
- MFC (Candida albicans [25]): 4 µM
- MIC (Candida albicans [26]): 16 µM
